Shown are actives, neighbours in structure and some others; about 1.9% of the full set was active somewhere.
MT1-MMP act inh: MT1-MMP (human) activation inhibition. P50281. hit rate 0.061% among 360,000. GFP/RFP ratio change, % at 20 µM. HT1080 RFP-PRO-GFP cells, GFP/RFP ratio fluorescence, overnight; percent of plate control window, DMSO zero;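 active = GFP/RFP ratio change of at least 30% with cell ATP level not reduced by more than half and red fluorescence within 50% of control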
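Assay system: HT1080 cells carrying an RFP-PRO-GFP reporter | Dosing: Single dose of 20 µM compound, 1% DMSO final | Incubation: Cells overnight before dosing, compound overnight, 37 °C, 5% CO2 | Evaluation: GFP/RFP fluorescence ratio | Control set: DMSO and RFP-L50D-GFP cell wells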
SKN-1 block: inhibitors of C. elegans SKN-1 | inhibition, % at 21.8 µM | AID 624304 | C. elegans VP596 Pgst-4::GFP/RFP ratio, acrylamide-induced, 24 h | hit rate 0.49% among 360,000;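 active = interference check ratio from 0.5 to 1.5 plus GFP to RFP signal ratio inhibition reaching or exceeding a fixed threshold, cut at about 30% in these data, passing the limit was not always enough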
NR1D1 modulator: modulates human Rev-erb alpha binding to DNA; P20393; Rev-erbα–FITC-DNA binding, fluorescence polarization, 90 min; activity, % at 10 µM; hit rate 0.79% among 370,000; AID 1259318;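 active = activity above about 14%, limit read from the data; passing the limit was not always enough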;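 also: 0% = DMSO wells with 35 nM protein and 100% = DMSO wells with 750 nM protein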
Target sequence (P20393 whole entry, looked up): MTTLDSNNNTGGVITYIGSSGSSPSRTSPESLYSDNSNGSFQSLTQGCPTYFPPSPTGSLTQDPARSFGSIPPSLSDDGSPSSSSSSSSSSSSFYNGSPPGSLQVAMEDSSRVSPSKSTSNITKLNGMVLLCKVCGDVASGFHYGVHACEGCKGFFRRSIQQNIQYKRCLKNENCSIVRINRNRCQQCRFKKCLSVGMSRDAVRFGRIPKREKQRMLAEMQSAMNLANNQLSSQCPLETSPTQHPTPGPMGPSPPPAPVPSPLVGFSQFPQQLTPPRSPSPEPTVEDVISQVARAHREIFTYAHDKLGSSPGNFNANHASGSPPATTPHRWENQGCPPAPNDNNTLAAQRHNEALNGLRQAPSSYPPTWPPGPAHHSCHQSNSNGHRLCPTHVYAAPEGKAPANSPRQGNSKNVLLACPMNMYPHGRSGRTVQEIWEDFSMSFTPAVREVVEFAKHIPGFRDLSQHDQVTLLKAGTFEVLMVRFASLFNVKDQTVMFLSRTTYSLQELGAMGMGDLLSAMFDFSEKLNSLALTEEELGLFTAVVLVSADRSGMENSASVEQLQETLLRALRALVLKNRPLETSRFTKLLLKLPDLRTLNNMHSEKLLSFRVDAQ
PG9 Ab binder: PG9 antibody binding by small molecule; TR-FRET gp120-PG9 antibody binding; inhibition, % at 6.7 µM; hit rate 0.43% among 360,000; in the data active = inhibition above about 8.5%
NR2E3 ag-1: agonists of human NR2E3 nuclear receptor | inhibition of corepressor binding, % at 3.98 µM | Q9Y5X4 | hit rate 0.35% among 360,000 | CHO-S Gal4-NCOR/VP16-NR2E3 two-hybrid, luciferase | AID 602229;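 active = inhibition above the mean of all tested compounds plus 3 SD, cut at about 70% in these data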;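 also: 0% = DMSO with NR2E3 transfected cells and 100% = cells lacking NR2E3 construct; higher means lower luciferase signal from less NR2E3 corepressor binding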
NR2E3 ag-2: activates human photoreceptor nuclear receptor NR2E3 | hit rate 0.12% among 320,000 | GST-NR2E3/biotin-RetCOR TR-FRET, 1536-well | inhibition of corepressor binding, % at 4.78 µM | AID 2300;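 active = percent inhibition above the cutoff of mean plus 3 SD of all tested compounds, set per screening campaign, cut at about 20% in these data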;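 also: 0% = DMSO wells and 100% = biotin wells as full block of FRET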
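Material – GST-tagged NR2E3 plus biotinylated RetCOR corepressor · Quantity – NR2E3 fusion 1.35 nM · Times – 5 h incubation at 4 °C · Medium – pH 7.5 Tris-based buffer · Technique – TR-FRET, Eu(K)-anti-GST donor, streptavidin-D2 acceptor, ex 340, em 617/671 nm · Benchmarks – high control biotin, low control 0.6% DMSO · Format – 1536-well plates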
NR2E3 ag conf: NR2E3 agonism confirmed in two-hybrid assay. shares compounds with NR2E3 ag-1. CHO-S mammalian two-hybrid NR2E3-NCOR, luciferase luminescence. inhibition, % at 3.98 µM. hit rate 51% among 2,300. AID 624378;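 active = average inhibition above a cutoff equal to the mean inhibition of all tested compounds plus one SD, cut at about 70% in these data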;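 also: 0% = DMSO in NR2E3 cells and 100% = DMSO in cells lacking NR2E3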
GAL4-VP16 luc: GAL4-VP16 reporter inhibition in NR2E3 agonist counterscreen; CHO-S GAL4-VP16 luciferase reporter, luminescence; inhibition, % at 3.98 µM; AID 624379; hit rate 29% among 2,300; shares compounds with NR2E3 ag-1;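 active = mean inhibition above a cutoff equal to the average over all tested compounds plus one standard deviation, cut at about 70% in these data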;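 also: luciferase from a UAS reporter driven by GAL4-VP16 transactivation; 0% = DMSO with VP16-transfected cells and 100% = DMSO with cells lacking VP16; higher means less reporter light so more repression of VP16 activity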
Active calls of the source: *; . = not tested or not shown.

SMILES	MT1-MMP act inh	SKN-1 block	NR1D1 modulator	PG9 Ab binder	NR2E3 ag-1	NR2E3 ag-2	NR2E3 ag conf	GAL4-VP16 luc
COC(=O)c1c(NC(=O)c2ccccc2N(C)S(=O)(=O)c2ccccc2)sc2c1CCCC2	-9.2	9.0	4.5	1.5	-13.4	.	.	.
Cc1cc2cc3c(cc2nc1SCC(=O)OC(C)C)OCO3	-2.0	7.7	14.9	1.2	-12.2	.	.	.
COc1cnc(-c2ccccn2)nc1Sc1cccc(Cl)c1	-0.8	16.0	-1.9	0.1	52.4	0.4	62.6	4.6
Cc1nc2ccc(NS(=O)(=O)c3ccc(C)c(C)c3)cc2s1	1.5	18.4	-1.8	-0.1	81.3*	1.8	95.9*	80.1*
COc1ccc(NC(=O)/C(Cl)=C(/Cl)S(=O)Cc2ccc(Cl)cc2)cn1 (stereo not given)	-26.1	0.2	-2.5	-0.4	87.2*	.	99.1*	34.0
Cc1ccccc1C(=O)N1CCN(c2ccc(NC(=O)CSc3ccc(Cl)cc3)cc2)CC1	-12.6	-9.2	2.8	-0.2	57.5	1.1	58.7	65.9
COC(=O)[C@]12C[C@H](CC(=O)NCCC(C)C)C(=O)N(Cc3ccccc3)C1=C[C@H](C(C)C)O[C@@H]2C1CC1	.	.	-1.8	0.3	.	.	.	.
Cc1csc2ncnc(N3CCN(C(=S)Nc4ccc(C(F)(F)F)cc4)CC3)c12	-1.1	-2.5	7.7	2.1	65.7	-2.2	95.3*	82.5*
COc1ccc(/C=C/c2cc(C(F)(F)F)[nH]c(=O)n2)cc1OC	-13.5	-1.2	-0.7	-5.6	53.2	4.2	63.6	-3.2
CCOc1ccc(N(C(=O)Cn2nnc3ccccc32)C(C(=O)NC(C)(C)CC)c2cccn2C)cc1 (stereo not given)	-4.6	3.0	1.3	-1.0	-7.5	0.3	.	.
CC(=O)c1sc(NC(=O)c2cc(=O)c3ccccc3o2)nc1C	2.1	-3.0	1.3	-2.7	-42.5	4.4	.	.
COc1ccccc1Cc1c(-c2ccc(F)cc2)nc2cc(C)c(Br)c(C)n12	-3.2	15.9	-0.3	-2.3	-63.0	.	.	.
Cc1csc2c(N3CCN(C(=O)Nc4ccc(Cl)c(Cl)c4)CC3)ncnc12	2.7	12.7	-2.4	0.8	81.0*	2.8	97.4*	84.3*
CCCCNC(=O)C1(C(=O)c2ccc(OC)cc2)CC(c2ccccn2)=NO1 (stereo not given)	.	.	4.7	.	.	.	.	.
COc1ccc(CCOC(=O)c2ccc(N)c([N+](=O)[O-])c2)cc1	3.4	-15.2	-2.2	2.2	50.1	3.8	25.9	45.6
O=C1c2cc([N+](=O)[O-])ccc2-c2cc(Br)c(N=C(NO)C(F)(F)F)cc21	-25.4	30.0	6.6	0.2	100.8*	.	97.3*	61.2
Nc1nc2ncccc2cc1C(=O)c1c[nH]c2ccccc12	.	.	-3.1	.	.	.	.	.
CCN(C(=O)COC(=O)/C(C#N)=C/c1ccc(N(C)C)cc1)C1CCS(=O)(=O)C1 (stereo not given)	-10.9	23.3	11.6	-2.7	-12.5	.	.	.
COc1cc(CNCCSc2nnnn2C)cc(Br)c1OCc1ccc(F)cc1	3.2	33.9	3.8	0.7	2.3	-2.4	.	.
CCCc1cc(=O)n2[nH]cc(-c3ccc(Cl)cc3)c2n1	-0.6	-20.1	-2.3	-2.4	93.3*	.	98.2*	70.9*
Cc1ccc(N2CCN(S(=O)(=O)c3c(C)nc4scc(C)n4c3=O)CC2)c(C)c1	1.9	4.6	8.1	-1.8	49.0	-0.1	4.4	4.3
O=C(Nc1ccc(-c2nc3ccccc3c(=O)o2)cc1)c1ccco1	6.9	2.6	0.4	-1.3	-5.4	1.4	.	.
CS(=O)(=O)N1N=C(c2ccc(Br)cc2)CC1c1ccc2c(c1)OCO2 (stereo not given)	-26.3	36.6	.	.	-135.5	-0.8	.	.
COc1ccc(C2/C(=C(\O)c3ccc4c(c3)OCCO4)C(=O)C(=O)N2Cc2cccnc2)cc1OC (stereo not given)	-0.1	6.1	-6.2	3.1	-26.7	-2.4	.	.
CN1CCCCC(NC(=O)c2ccc(C#N)cc2)C1=O (stereo not given)	.	.	-5.0	-1.2	.	.	.	.
SMILES	MT1-MMP act inh	SKN-1 block	NR1D1 modulator	PG9 Ab binder	NR2E3 ag-1	NR2E3 ag-2	NR2E3 ag conf	GAL4-VP16 luc
Fc1ccccc1CNc1ncnc2sccc12	8.8	-2.4	0.6	0.1	99.7*	1.4	88.3*	70.8*
CC(C)C[C@@H](NC(=O)OC(C)(C)C)C(=O)N1O[C@]23C=C[C@]14C[C@@H](O)CC[C@]4(C)C2CC[C@]1(C)[C@@H]([C@H](C)/C=C/[C@H](C)C(C)C)CC[C@H]13 (stereo not given in full)	.	.	1.2	0.1	.	.	.	.
CCCc1ccc(Oc2cn[nH]c2-c2ccc(O)c(C)c2O)cc1	-8.6	24.5	7.2	-0.2	48.9	1.5	61.2	58.2
O=C(NC(NNc1ccc([N+](=O)[O-])cc1)(C(F)(F)F)C(F)(F)F)c1ccc(Cl)cc1	-2.0	-13.2	-2.6	1.7	47.7	4.2	80.3*	84.9*
O=C(O)CC1(CC(=O)Nc2cc(C(F)(F)F)cc(C(F)(F)F)c2)CCCCC1	-1.1	-6.5	-5.4	0.0	57.9	-0.6	88.2*	45.1
COc1ccc(-n2c(COc3ccc(Cl)cc3)nnc2SCC(=O)Nc2ccc(Oc3ccccc3)cc2)cc1	.	.	-5.7	.	.	.	.	.
CCOC(=O)[C@@]12CCC3=C1N(CCC3)C(=O)[C@H](CC(=O)NCCC(C)C)C2	.	.	2.7	.	.	.	.	.
CN(C)c1ccc(CNc2ncnc3sccc23)cc1	5.6	-17.2	2.8	-5.0	99.0*	0.1	93.0*	70.3
O=C(NCc1cccnc1)/C(=C\c1ccc(-c2ccc(Cl)c(Cl)c2)o1)S(=O)(=O)c1ccccc1	-22.6	7.4	-6.4	-1.7	91.6*	0.9	98.9*	35.5
CC(C)CC(=O)NC(=S)Nc1ccc(N2CCN(C(=O)c3cccs3)CC2)cc1	-9.6	7.8	2.0	-0.7	64.9	-0.2	85.0*	67.6
N#Cc1cccc(C(=O)C(=O)N2CCCN(Cc3ccc(F)cc3)CC2)c1	1.8	12.1	-2.8	0.5	.	.	.	.
O=C(CCCN1C(=O)S/C(=C\c2ccccc2)C1=O)NNC(=O)c1ccccc1O	6.5	9.2	0.7	-0.4	50.1	8.4	60.2	53.2
Cc1ccccc1C(=O)N[C@H](C(=O)N1CCC[C@H]1C(=O)NCCc1ccccc1Cl)C(C)C	.	.	2.7	-0.3	.	.	.	.
c1ccc2c(c1)[nH]c1c(N3CCCC3)ncnc12	8.4	1.9	1.2	-2.5	63.1	-5.5	49.0	37.1
Cc1cccc(Cc2cnc(N3C(=N)SC(C)C3=O)s2)c1 (stereo not given)	7.2	4.2	-7.5	1.4	103.4*	0.3	98.6*	21.2
